In ChEMBL document CHEMBL1806370, “Development of novel naphthalimide derivatives and their evaluation as potential melanoma therapeutics” (Eur J Med Chem, 2011):

Tests used:
UACC-903 [1] = assay: Induction of apoptosis in human UACC-903 cells assessed as viable cells at 5 uM after 24 hrs using annexin-V-PE/7-AAD double staining by flow cytometry; format: functional; settings: UACC-903, 24 h, read-out: Activity
How it was run: (§1)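 UACC 903 cells were exposed 24 h at 37 °C to 1, 5 or 25 µM, with DMSO as control. Cells were harvested, washed twice in cold PBS and resuspended at 1×10^6 cells/mL in binding buffer. They were stained with 7-AAD plus PE Annexin V for 20 min at room temperature in the dark and run by flow cytometry within 1 h. Gating: double-negative live, 7-AAD+ dead, Annexin V+/7-AAD− early apoptotic. Three separate experiments.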

SK-MEL-37 (Homo sapiens) [2] = assay: Cytotoxicity against human SK-MEL-37 cells assessed as decrease in cell viability after 72 hrs by MTS assay
1205Lu [3] = assay: Cytotoxicity against human 1205 Lu cells assessed as decrease in cell viability after 24 hrs by MTS assay; format: functional, cell-based
How it was run: (§2)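 Cells in DMEM with 10% FBS at 37 °C and 5% CO2 were plated at 5×10^3 per well and grown 24 h. They were then exposed 24 or 72 h to 0.5, 1, 5, 10, 25 and 50 µM, with final DMSO 0.5% and DMSO controls. MTS/PMS was added for 4 h at 37 °C. A492 was read with the medium blank subtracted and expressed as % of control. IC50 was taken from three independent experiments (mean ± S.E.).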

Mus musculus [4] = assay: Systemic toxicity in athymic Harlan Sprague-Dawley nude mouse xenografted with human UACC-903 cells assessed as reduction in body weight at 8.5 to 10 mg/kg, ip administered thrice a week for 24 days; format: organism-based; parameters: dose 8.5-10 mg/kg, route intraperitoneal; settings: in vivo, 576 h
How it was run: (§3)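 Female athymic nude mice, 4–6 weeks old, received 5×10^6 UACC 903 cells s.c. in DMEM/10% FBS above both rib cages. After six days they were randomized at 5 mice/group, 2 tumors/mouse. Dosing was i.p. Mon/Wed/Fri, with one arm dosed daily; controls got DMSO vehicle. Tumor dimensions (calipers, mm³) and body weight were recorded three times weekly.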

Mus musculus [5] = assay: Systemic toxicity in Swiss Webster mouse assessed as weight loss at 10 mg/kg, ip administered every day for 28 days; format: organism-based; parameters: dose 10 mg/kg, route intraperitoneal; settings: in vivo, 672 h
How it was run: (§4)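 Swiss Webster mice, n = 4 per group, dosed i.p. once daily for 28 days at 5, 7.5, 10 or 15 mg/kg body weight. Body weight recorded twice per week; deaths noted over the dosing period.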

UACC-903 [6] = assay: Induction of apoptosis in human UACC-903 cells assessed as early apoptotic cells at 5 uM after 24 hrs using annexin-V-PE/7-AAD double staining by flow cytometry; format: functional; how it was run: as §1
UACC-903 [7] = assay: Induction of apoptosis in human UACC-903 cells assessed as non-viable cells at 1 uM after 24 hrs using annexin-V-PE/7-AAD double staining by flow cytometry; format: functional; how it was run: as §1
UACC-903 [8] = assay: Antitumor activity against human UACC-903 cells xenografted in athymic Harlan Sprague-Dawley nude mouse assessed as reduction in tumor growth at 8.5 to 10 mg/kg, ip administered thrice per week for 24 days measured after 21 days; format: functional; settings: dose mg/kg 8.5-10; route intraperitoneal; how it was run: as §3
UACC-903 [9] = assay: Induction of apoptosis in human UACC-903 cells assessed as viable cells at 25 uM after 24 hrs using annexin-V-PE/7-AAD double staining by flow cytometry; format: functional; settings: UACC-903, 24 h, read-out: Activity; how it was run: as §1
Mus musculus [10] = assay: Systemic toxicity in Swiss Webster mouse assessed as mortality at 15 mg/kg, ip administered every day for 28 days; format: organism-based; parameters: dose 15 mg/kg, route intraperitoneal; settings: in vivo, 672 h; how it was run: as §4
UACC-903 [11] = assay: Induction of apoptosis in human UACC-903 cells assessed as viable cells at 1 uM after 24 hrs using annexin-V-PE/7-AAD double staining by flow cytometry; format: functional; settings: UACC-903, 24 h, read-out: Activity; how it was run: as §1
1205Lu [12] = assay: Cytotoxicity against human 1205 Lu cells assessed as decrease in cell viability after 72 hrs by MTS assay; format: functional, cell-based; how it was run: as §2
UACC-903 [13] = assay: Induction of apoptosis in human UACC-903 cells assessed as increase in apoptotic cells after 24 hrs using annexin-V-PE/7-AAD double staining by flow cytometry; format: functional, cell-based; how it was run: as §1
UACC-903 [14] = assay: Antitumor activity against human UACC-903 cells xenografted in athymic Harlan Sprague-Dawley nude mouse assessed as reduction in tumor growth at 8.5 to 10 mg/kg, ip administered daily for 24 days measured after 21 days; format: functional; settings: dose mg/kg 8.5-10; route intraperitoneal; how it was run: as §3
A375-S2 [15] = assay: Cytotoxicity against human A375-S2 cells assessed as decrease in cell viability after 24 hrs by MTS assay; format: functional, cell-based; how it was run: as §2
UACC-903 [16] = assay: Induction of apoptosis in human UACC-903 cells assessed as early apoptotic cells at 25 uM after 24 hrs using annexin-V-PE/7-AAD double staining by flow cytometry; format: functional; how it was run: as §1
UACC-903 [17] = assay: Cytotoxicity against human UACC-903 cells after 72 hrs by MTS assay; format: functional, cell-based; settings: UACC-903, 72 h; how it was run: as §2
[18] = Cytotoxicity against human SK-MEL-37 cells after 24 hrs by MTS assay; format: functional, cell-based; how it was run: as §2
A375-S2 [19] = assay: Cytotoxicity against human A375-S2 cells assessed as decrease in cell viability after 72 hrs by MTS assay; format: functional, cell-based; how it was run: as §2
UACC-903 [20] = assay: Cytotoxicity against human UACC-903 cells after 24 hrs by MTS assay; format: functional, cell-based; settings: UACC-903, 24 h; how it was run: as §2
UACC-903 [21] = assay: Cytotoxicity against human UACC-903 cells assessed as decrease in cell viability after 24 hrs by MTS assay; format: functional, cell-based; how it was run: as §2
[22] = Cytotoxicity against human SK-MEL-37 cells after 72 hrs by MTS assay; format: functional, cell-based; how it was run: as §2
UACC-903 [23] = assay: Induction of apoptosis in human UACC-903 cells assessed as non-viable cells at 25 uM after 24 hrs using annexin-V-PE/7-AAD double staining by flow cytometry; format: functional; how it was run: as §1
UACC-903 [24] = assay: Cytotoxicity against human UACC-903 cells assessed as decrease in cell viability after 72 hrs by MTS assay; format: functional, cell-based; how it was run: as §2
UACC-903 [25] = assay: Induction of apoptosis in human UACC-903 cells assessed as late apoptotic cells at 5 uM after 24 hrs using annexin-V-PE/7-AAD double staining by flow cytometry; format: functional; how it was run: as §1
Mus musculus [26] = assay: Systemic toxicity in Swiss Webster mouse assessed as mortality at 10 mg/kg, ip administered every day for 28 days; format: organism-based; parameters: dose 10 mg/kg, route intraperitoneal; settings: in vivo, 672 h; how it was run: as §4
[27] = Cytotoxicity against human 1205 Lu cells after 24 hrs by MTS assay; format: functional, cell-based; how it was run: as §2
SK-MEL-37 (Homo sapiens) [28] = assay: Cytotoxicity against human SK-MEL-37 cells assessed as decrease in cell viability after 24 hrs by MTS assay
UACC-903 [29] = assay: Induction of apoptosis in human UACC-903 cells assessed as late apoptotic cells at 25 uM after 24 hrs using annexin-V-PE/7-AAD double staining by flow cytometry; format: functional; how it was run: as §1
[30] = Cytotoxicity against human A375-S2 cells after 72 hrs by MTS assay; format: functional, cell-based; settings: A375-S2, 72 h; how it was run: as §2
UACC-903 [31] = assay: Induction of apoptosis in human UACC-903 cells assessed as non-viable cells at 5 uM after 24 hrs using annexin-V-PE/7-AAD double staining by flow cytometry; format: functional; how it was run: as §1
UACC-903 [32] = assay: Induction of apoptosis in human UACC-903 cells assessed as early apoptotic cells at 1 uM after 24 hrs using annexin-V-PE/7-AAD double staining by flow cytometry; format: functional; how it was run: as §1
UACC-903 [33] = assay: Induction of apoptosis in human UACC-903 cells assessed as late apoptotic cells at 1 uM after 24 hrs using annexin-V-PE/7-AAD double staining by flow cytometry; format: functional; how it was run: as §1
[34] = Cytotoxicity against human 1205 Lu cells after 72 hrs by MTS assay; format: functional, cell-based; how it was run: as §2
[35] = Cytotoxicity against human A375-S2 cells after 24 hrs by MTS assay; format: functional, cell-based; settings: A375-S2, 24 h; how it was run: as §2
Mus musculus [36] = assay: Systemic toxicity in athymic Harlan Sprague-Dawley nude mouse xenografted with human UACC-903 cells assessed as mortality at 10 mg/kg, ip administered daily for 28 days; format: organism-based; parameters: dose 10 mg/kg, route intraperitoneal; settings: in vivo, 672 h
UACC-903 [37] = assay: Antitumor activity against human UACC-903 cells xenografted in athymic Harlan Sprague-Dawley nude mouse assessed as reduction in tumor growth at 9.5 to 10.6 mg/kg, ip administered thrice per week for 24 days measured after 21 days; format: functional; settings: dose mg/kg 9.5-10.6; route intraperitoneal; how it was run: as §3
Mus musculus [38] = assay: Systemic toxicity in Swiss Webster mouse assessed as reduction in body weight at 10 mg/kg, ip administered daily for 28 days; parameters: scale not given: the % may be the effect or the level left; settings: in vivo, 672 h
Mus musculus [39] = assay: Systemic toxicity in athymic Harlan Sprague-Dawley nude mouse xenografted with human UACC-903 cells assessed as reduction in body weight at 9.5 to 10.6 mg/kg, ip administered thrice a week for 24 days; format: organism-based; parameters: dose 9.5-10.6 mg/kg, route intraperitoneal; settings: in vivo, 576 h; how it was run: as §3

| SMILES | viability at 5 µM (UACC-903 [1]) [%] | Activity (SK-MEL-37 (Homo sapiens) [2]) | Activity (1205Lu [3]) | Activity (Mus musculus [5]) | Activity (UACC-903 [6]) [%] | Activity (UACC-903 [7]) [%] | viability at 25 µM (UACC-903 [9]) [%] | Activity (Mus musculus [10]) | viability at 1 µM (UACC-903 [11]) [%] | Activity (1205Lu [12]) | Activity (UACC-903 [13]) | Activity (A375-S2 [15]) | Activity (UACC-903 [16]) [%] | IC50 (UACC-903 [17]) [µM] | IC50 [18] [µM] | Activity (A375-S2 [19]) | IC50 (UACC-903 [20]) [µM] | Activity (UACC-903 [21]) | IC50 [22] [µM] | Activity (UACC-903 [23]) [%] | further results |
| --- | --- | --- | --- | --- | --- | --- | --- | --- | --- | --- | --- | --- | --- | --- | --- | --- | --- | --- | --- | --- | --- |
| O=C1c2cccc3cccc(c23)C(=O)N1CCN=C=S | 69.3 | Dose-dependent effect | Dose-dependent effect | Non-toxic | 19.4 | 6.41 | 64.3 | Toxic | 76.3 | Dose-dependent effect | Dose-dependent effect | Dose-dependent effect | 22.1 | 8.04 | 5.93 | Dose-dependent effect | 11.3 | Dose-dependent effect | 2.2 | 5.59 | Activity (Mus musculus [4]): Non-toxic; growth inhibition (GI) (UACC-903 [8]): 30%; growth inhibition (GI) (UACC-903 [14]): 50%; Activity (UACC-903 [24]): Dose-dependent effect; Activity (UACC-903 [25]): 7.96%; Activity (Mus musculus [26]): Non-toxic; IC50 [27]: 9.41 µM; Activity (SK-MEL-37 (Homo sapiens) [28]): Dose-dependent effect; Activity (UACC-903 [29]): 7.98%; IC50 [30]: 5.05 µM; Activity (UACC-903 [31]): 3.41%; Activity (UACC-903 [32]): 12.4%; Activity (UACC-903 [33]): 4.96%; IC50 [34]: 6.04 µM; IC50 [35]: 7.93 µM |
| N=C(N)SCCN1C(=O)c2cccc3cc([N+](=O)[O-])cc(c23)C1=O | 70.4 | Dose-dependent effect | Dose-dependent effect | Non-toxic | 25.1 | 0.56 | 47.2 | Toxic | 76.9 | Dose-dependent effect | Dose-dependent effect | Dose-dependent effect | 40.2 | 6.95 | 23.4 | Dose-dependent effect | 14.7 | Dose-dependent effect | 15 | 0.32 | Activity (Mus musculus [36]): Non-toxic; growth inhibition (GI) (UACC-903 [37]): 20%; Activity (Mus musculus [38]): 10%; Activity (UACC-903 [24]): Dose-dependent effect; Activity (UACC-903 [25]): 3.99%; Activity (Mus musculus [26]): Non-toxic; IC50 [27]: 39.5 µM; Activity (SK-MEL-37 (Homo sapiens) [28]): Dose-dependent effect; Activity (Mus musculus [39]): Non-toxic; Activity (UACC-903 [29]): 12.3%; IC50 [30]: 9.48 µM; Activity (UACC-903 [31]): 0.43%; Activity (UACC-903 [32]): 20.1%; Activity (UACC-903 [33]): 2.41%; IC50 [34]: 16.4 µM; IC50 [35]: 18.4 µM |
